Among the data in ChEMBL document CHEMBL4627381, “Licochalcone A Selectively Resensitizes ABCG2-Overexpressing Multidrug-Resistant Cancer Cells to Chemotherapeutic Drugs” (J Nat Prod, 2020) are Activity and IC50 values, retold here.

Series [1] relates to HEK293. As to the kind of experiment: Induction of Calcein-AM accumulation in HEK293 cells at 20 uM incubated for 10 mins by FACScan flow cytometry. The class given is cell-based. Particulars: human, hek293, 10 min. A digest of the protocol: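 Parental HEK293 cells (3 × 10^5) were resuspended in IMDM with 5% FCS and given calcein-AM with or without 20 μM modulator for 10 min. Intracellular calcein (ex 485/em 535 nm) was measured by flow cytometry; at least three independent experiments.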

Series [2] in a line: Cytotoxicity against human NCI-H460/MX20 cells harboring ABCG2 after 72 hrs by MTT assay. The class given is functional, cell-based. The note with it: NCI-H460/MX20, 72 h. A digest of the protocol: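 Cells seeded at 5000/well, allowed 24 h, then exposed to a concentration series for 72 h at 37 °C in DMSO vehicle (up to 0.5% v/v). HEK293 lines were read with CCK-8 and cancer lines with MTT. IC50 was taken from fitted dose-response curves over at least three independent experiments. Lines were kept drug-free for 7 days before assay.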
(Formazan colour is commonly taken as a measure of viable cells.)

Consider `C=CC(C)(C)c1cc(/C=C/C(=O)c2ccc(O)cc2)c(OC)cc1O` [LICOAGROCHACONE A], for which the Activity result in series [1] is on record as “Non-Toxic”. Also, the IC50 (as a rule, the concentration that gives 50% inhibition) in series [2] lay in the range of 10 to 50 µM.
